Compound activity as filed in PubChem BioAssay.
This is a sample that favours compounds with a hit; in the whole collection about 4.5% have one here.
TAAR1 agonist: human TAAR1 agonists, primary screen, Fluo-8 calcium fluorescence, CHO RD-HGA16 cells. Trace amine-associated receptor 1 (Homo sapiens), Q96RJ0. vehicle wells 0%, saturating PEA agonist 100%. activation, % at 3 µM. hit rate 0.99% among 360,000. AID 624467, 2012;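 active = activation above the mean activation of all test compounds in the run plus 3 SD, cut at about 38% in these data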
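Benchmarks: low control DMSO, high control PEA (EC100); System: CHO RD-HGA16 cells carrying human TAAR1 plus Gα16; Detection: Fluo-8 fluorescence, 5 s baseline then 140 s kinetic read; Schedule: 17-24 h plating, Fluo-8 75 min 37 °C, 30 min RT; Read-out basis: % activation from peak over basal fluorescence ratio, DMSO-to-PEA scaled.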
CHO parental Ca: ATP-evoked calcium signal inhibitors, parental CHO, primary screen, counter-screen for OX1R antagonist project, cell-based, fluorescence, Fluo-8 calcium dye. hit rate 0.63% among 330,000. inhibition, % at 5.6 µM. AID 463079, 2010. parental CHO-K1, ATP-induced calcium, Fluo-8 fluorescence;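 active = inhibition above that plate's mean sample inhibition plus 3 SD, cut at about 26% in these data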;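 note: 0% = ATP-challenged DMSO wells and 100% = DMSO wells without ATP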
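Test system: untransfected parental CHO cell line; also added: ATP stimulus; dosing: 5.6 µM, single dose; signal: calcium-sensitive Fluo-8 fluorescence; measure: percent inhibition of ATP-evoked calcium rise, normalized to controls; benchmarks: low control ATP plus DMSO, high control DMSO only; replication: one well per compound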
OX1R antag-1: antagonists of human orexin 1 receptor (OX1R) | Orexin/Hypocretin receptor type 1 (Homo sapiens), O43613 | OX1R-expressing cells, FRET antagonist read-out | inhibition, % at 6.6 µM | hit rate 1.8% among 330,000; in the data active = inhibition mostly above about 38%, no sharp cut-off; inactive = mostly below about 40%;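 note: 0% = agonist challenge alone and 100% = reference antagonist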
Target sequence (O43613 whole entry, looked up): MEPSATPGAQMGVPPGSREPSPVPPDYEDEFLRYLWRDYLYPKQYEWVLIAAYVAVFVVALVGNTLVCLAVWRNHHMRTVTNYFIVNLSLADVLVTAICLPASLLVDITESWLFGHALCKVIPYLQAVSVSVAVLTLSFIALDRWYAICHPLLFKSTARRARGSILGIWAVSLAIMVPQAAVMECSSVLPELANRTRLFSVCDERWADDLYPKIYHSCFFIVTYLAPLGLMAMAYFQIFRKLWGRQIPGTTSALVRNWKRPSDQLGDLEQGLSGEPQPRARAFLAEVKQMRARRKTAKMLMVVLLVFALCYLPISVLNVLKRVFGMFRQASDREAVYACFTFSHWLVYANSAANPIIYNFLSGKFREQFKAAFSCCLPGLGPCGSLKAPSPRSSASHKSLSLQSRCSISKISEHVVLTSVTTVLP
TAAR1 antagonist: human TAAR1 antagonists, primary screen, Fluo-8 calcium fluorescence, CHO RD-HGA16 cells. antagonist. inhibition, % at 3 µM. hit rate 1.5% among 360,000. AID 624466, 2012;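 active = inhibition above a per-plate cutoff, the mean inhibition of test compounds on that plate plus 3 SD, cut at about 49% in these data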;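 note: 0% = DMSO plus EC80 beta-PEA response and 100% = DMSO alone without agonist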
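Test system: CHO RD-HGA16 cells bearing hTAAR1 | Reagent: β-PEA, EC80 | Compound dosing: 3 µM, single point | Schedule: Dye loading 75 min at 37 °C, then 30 min room temperature | Signal: Calcium fluorescence with Fluo-8 | Evaluation: Percent inhibition of PEA-evoked calcium signal, max/basal emission ratio | Control set: DMSO-only wells and EC80 β-PEA-stimulated wells | Repeats: Singlicate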
OX1R antag-2: OX1R (HCRTR1) antagonists, primary screen, fluorescence, CHO/OX1R cells, Fluo-8 calcium, orexin A; AID 434989, 2010; hit rate 0.43% among 330,000; inhibition, % at 5 µM; Fluo-8 calcium fluorescence; Orexin/Hypocretin receptor type 1 (Homo sapiens), O43613;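 active = inhibition above its plate's threshold, mean inhibition of all tested compounds on the plate plus 3 SD, cut at about 37% in these data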;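 note: 0% = orexin A challenge wells and 100% = SB-334867-A antagonist wells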
GPR7 antag: GPR7 receptor antagonists, primary screen, cell-based, fluorescence, single concentration; hit rate 1.1% among 290,000; inhibition, % at 4.4 µM; GPR7-expressing cells, fluorescence antagonist assay; Neuropeptides B/W receptor type 1 (Homo sapiens), P48145; in the data active = inhibition above about 16%, passing the limit was not always enough;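 note: cells stimulated with the agonist NPW; 0% = agonist with vehicle and 100% = vehicle without agonist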
Target sequence (P48145 whole entry, looked up): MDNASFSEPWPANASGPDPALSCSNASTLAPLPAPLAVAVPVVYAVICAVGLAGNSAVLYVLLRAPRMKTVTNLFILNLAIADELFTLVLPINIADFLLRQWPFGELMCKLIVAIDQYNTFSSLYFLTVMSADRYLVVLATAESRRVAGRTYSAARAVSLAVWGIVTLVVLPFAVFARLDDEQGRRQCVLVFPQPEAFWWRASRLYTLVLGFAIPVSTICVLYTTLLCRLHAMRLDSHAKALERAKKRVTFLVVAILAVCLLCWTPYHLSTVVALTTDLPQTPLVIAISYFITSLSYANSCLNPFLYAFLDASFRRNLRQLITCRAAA
TAAR1 ag confirm: human TAAR1 agonists, retest of hits, confirmation, Fluo-8 calcium fluorescence, CHO RD-HGA16 cells. activation, % at 3 µM. scaled: DMSO 0%, maximal phenethylamine 100%. hit rate 82% among 2,400. shares compounds with TAAR1 agonist. AID 651783, 2012;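 active = activation above a cutoff set at the run's mean compound activation plus 3 SD, cut at about 39% in these data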
Ga16 nonsel ag: nonselective calcium mobilization agonists, CHO-Ga16 cells, counter-screen for hTAAR1 agonist project, cell-based, fluorescence, CHO-Ga16 parental line; hit rate 50% among 2,400; activation, % at 3 µM; shares compounds with TAAR1 agonist; AID 651787, 2012; Fluo-8 calcium fluorescence; normalized to maximal ATP response, DMSO zero;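 active = activation above the run cutoff, the mean activation over all tested wells plus 3 SD, cut at about 12% in these data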;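 note: 0% = DMSO wells and 100% = maximal ATP response on the peak over basal ratio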
TAAR1 desensitize: TAAR1 desensitization by agonist hits, confirmation, counter-screen for TAAR1 agonist project, cell-based, fluorescence, tachyphylaxis | shares compounds with TAAR1 agonist | CHO RD-HGA16 hTAAR1, Fluo-8 calcium, beta-PEA response inhibition | inhibition, % at 3 µM | hit rate 46% among 2,400;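 active = inhibition above the run cutoff, the mean inhibition of all test compounds plus 3 SD, cut at about 49% in these data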;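 note: beta-PEA stimulus applied at its EC80; loss of beta-PEA calcium signal after compound pretreatment read as receptor desensitization; 0% = DMSO with beta-PEA at EC80 and 100% = DMSO alone without agonist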
Ga16 nonsel ant: inhibition of ATP-evoked calcium response in CHO-Ga16 cells, counter-screen for TAAR1 agonist project, cell-based, fluorescence; hit rate 39% among 2,400; inhibition, % at 3 µM; shares compounds with TAAR1 agonist; CHO-Ga16 ATP-induced calcium, Fluo-8 fluorescence;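 active = inhibition above the plate's mean compound inhibition plus 3 SD, computed per plate, cut at about 22% in these data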;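 note: 0% = EC80 ATP with DMSO and 100% = DMSO wells without ATP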
* = called active by the depositor; / = not tested or not shown.

SMILES	TAAR1 agonist	CHO parental Ca	OX1R antag-1	TAAR1 antagonist	OX1R antag-2	GPR7 antag	TAAR1 ag confirm	Ga16 nonsel ag	TAAR1 desensitize	Ga16 nonsel ant
C[C@@H]1COc2cc(N3CCOCC3)ccc2S(=O)(=O)N1	2	/	/	-19	/	/	/	/	/	/
CC1(C(=O)Nc2cnc3ccccc3c2)CCN1C(=O)CC(c1ccccc1)c1ccccc1 (stereo not drawn)	0	/	/	41	/	/	/	/	/	/
COc1ccc(/C=C/C(=O)NC(=S)NNC(=O)Cc2cccs2)cc1	48*	23	9	28	2	-9	30	19*	24	25*
COc1ccc2noc3c2c1C(=O)c1ccccc1-3	150*	51*	100*	67*	51*	/	74*	63*	75*	61*
COc1ccc(C(=O)N2CCCC(c3cc(C(=O)NCc4ccc(F)cc4)no3)C2)cc1 (stereo not drawn)	4	/	/	-15	/	/	/	/	/	/
NC(CCc1ccccc1)c1csc(NC(=O)Nc2cccc(C(F)(F)F)c2)n1 (stereo not drawn)	49*	/	/	36	/	/	39*	19*	35	40*
COc1ccc(N(CC(=O)NCCSc2ccccn2)S(=O)(=O)c2ccccc2)cc1Cl	9	-21	19	18	-23	-13	/	/	/	/
NCCCCCc1nnc(SCc2ccc(Cl)c(Cl)c2)o1	50*	-11	7	3	-14	4	62*	6	31	5
O=C1OCCOC2CCCc3oc(C4=CCCCC4)c1c32 (stereo not drawn)	-1	/	/	0	/	/	/	/	/	/
CN(Cc1ccccc1)C(=O)[C@@H]1CCCN1C(=O)[C@@H]1CCCN1C(=O)c1ccccc1	0	/	/	3	/	/	/	/	/	/
COc1cc2c(c(OC)c1OC)C1(CCCCC1)CC2NCC=C(C)C (stereo not drawn)	50*	/	/	0	/	/	12	1	-10	1
Cc1ccc2cccc(OC(=O)c3cccnc3Oc3ccccc3)c2n1	1	/	/	-12	/	/	/	/	/	/
Cc1ccsc1C(=O)OCC(=O)NCCNC(=O)COC(=O)c1sccc1C	2	-16	22	-9	-14	/	/	/	/	/
Cc1[nH]nc2c1C(c1cccc(C(F)(F)F)c1)N(Cc1ccccc1)C2=O (stereo not drawn)	3	/	/	-33	/	/	/	/	/	/
CCOC(=O)[C@]12CCCC=C1N(CCC1=CCCCC1)C(=O)[C@H](CC(=O)NCCc1ccccc1OC)C2	58*	/	/	38	/	/	75*	0	60*	9
CC1CCN(c2ncnc3c2cnn3Cc2ccc(Cl)cc2)CC1	51*	-29	21	25	-12	6	38*	20*	26	15
CCN(CC(=O)NCc1cccs1)C(=O)c1ccc(N(C)S(=O)(=O)c2ccc(C)cc2)cc1	8	/	/	23	/	/	/	/	/	/
O=C(c1cc(-c2ccccc2)on1)N1CCc2ccccc2C1	48*	-10	17	-1	-9	1	12	3	2	11
NS(=O)(=O)c1ccc(CCNC(=O)C2CCC(CNS(=O)(=O)c3ccc(Br)s3)CC2)cc1 (stereo not drawn)	53*	1	-2	72*	-15	6	41*	1	59*	7
COc1ccc(S(=O)(=O)Cc2ccc(C(=O)N3CCc4ccccc4C3)o2)cc1	61*	-11	9	61*	-34	6	92*	23*	76*	12
Fc1ccc(N/N=C/c2ccncc2)c(F)c1	10	0	7	-14	-9	-3	/	/	/	/
O=C(CSc1nccc(=O)[nH]1)NC1CCCCCC1	1	-9	14	4	-18	/	/	/	/	/
O=C(O)/C=C/C(=O)NCCCc1ccccc1	74*	3	20	34	-1	-4	103*	2	78*	-2
CC(C)N(C)c1ncnc2c1ncn2[C@H]1CN(CCc2ccccc2)C[C@@H](CO)O1	48*	/	/	-13	/	/	63*	6	6	7
CCOc1ccc(NS(=O)(=O)c2ccc(C(=O)N(C)CC(=O)Nc3ccccc3Br)cc2)cc1	10	/	/	1	/	/	/	/	/	/
O=C1c2cccc3c(O)ccc(c23)C(=O)N1c1ccc(Cl)cc1	235*	69*	19	59*	85*	27	129*	121*	75*	70*
CC(=O)Nc1ccc(NC(=O)COc2ccc(-c3ccc(C#N)cc3)cc2)cc1	1	13	12	-6	-5	/	/	/	/	/
Cc1ccccc1-n1nnnc1SCC(=O)c1c(N)n(C)c(=O)n(C)c1=O	93*	-11	14	11	1	-16	130*	87*	42	14
Cc1noc(C)c1CSCC(=O)OCC(=O)N1CC(=O)Nc2ccccc21	14	-3	19	-11	-21	-14	/	/	/	/
